High-throughput results deposited in PubChem by several laboratories.
This is a sample that favours compounds with a hit; in the whole collection about 1% have one here.
MT stabilizer – microtubule stabilizers in HeLa cells, primary screen, imaging, high-content imaging; hit rate 0.83% among 200,000; % tubulin-high responders, % at 10 µM; HeLa tubulin immunostaining HCS, 24 h; share of cells brighter than vehicle mean+2SD;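 active = plate Z-score above 3 for both tubulin-high and condensed-nucleus cell shares, with cell loss under 80%, at 10 µM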;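 also: anti alpha tubulin signal scored within the nucleus-defined area of each cell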
TLR9-MyD88 block – inhibitors of TLR9-MyD88 association in cells, primary screen, cell-based, CHO, BLA complementation, fluorescence; Toll-like receptor 9 (Homo sapiens) + Myeloid differentiation primary response protein …; CCF4 FRET ratio; inhibition, % at 4.98 µM; hit rate 0.21% among 340,000;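 active = inhibition above the mean over all tested compounds plus 3 SD, cut at about 21% in these data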;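 also: 0% = DMSO only wells and 100% = clavulanate BLA inhibitor control wells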
NOD2-RIPK2 inh – NOD2-RIPK2 binding disruptors in cells, primary screen, fluorescence, CHO cells, BLA complementation; Receptor-interacting serine/threonine-protein kinase 2 (Homo sapiens), O43353; CCF4 ratio; inhibition, % at 4.98 µM; hit rate 0.38% among 360,000; AID 624267, 2012; in the data active = inhibition above about 21%;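 also: 0% = vehicle only and 100% = reference blocker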
Target sequence (O43353 whole entry, looked up): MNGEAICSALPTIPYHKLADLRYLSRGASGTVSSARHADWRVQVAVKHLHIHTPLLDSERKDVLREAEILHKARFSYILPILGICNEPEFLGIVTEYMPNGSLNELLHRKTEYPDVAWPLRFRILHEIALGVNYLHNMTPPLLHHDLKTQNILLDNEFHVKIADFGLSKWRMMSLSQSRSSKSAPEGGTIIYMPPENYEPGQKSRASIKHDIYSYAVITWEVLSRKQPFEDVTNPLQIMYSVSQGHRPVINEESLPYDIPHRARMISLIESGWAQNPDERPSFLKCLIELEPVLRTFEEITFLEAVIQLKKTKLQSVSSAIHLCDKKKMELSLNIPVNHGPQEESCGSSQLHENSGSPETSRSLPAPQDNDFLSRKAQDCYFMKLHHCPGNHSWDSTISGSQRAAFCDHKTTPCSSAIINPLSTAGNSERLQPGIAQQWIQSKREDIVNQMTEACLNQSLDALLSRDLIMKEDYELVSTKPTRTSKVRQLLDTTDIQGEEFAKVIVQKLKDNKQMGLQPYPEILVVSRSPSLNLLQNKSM
b-catenin transl – modulators of beta-catenin nuclear translocation, primary screen, imaging, HeLa cells, immunofluorescence, high-content. nuclear translocation activity, % at 5 µM. hit rate 0.3% among 190,000. AID 1665, 2009;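 active = nuclear translocation activity above 50% at 5 µM, with a well cell count of 50 or more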;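 also: per-cell ratio of nuclear to cytoplasmic median beta-catenin stain intensity; plate controls were DMSO negative control for no effect and GSK-3 inhibitor IX positive control for full effect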
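Test system: human HeLa cells, endogenous beta-catenin. Times: 24 h compound exposure, 37°C. Measured by: beta-catenin immunofluorescence imaging with DAPI.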
Hsp70 act – Hsp70 transcriptional activators, primary screen, cell-based, HeLa, Hsp70 promoter luciferase, luminescence, 10 µM. HeLa Hsp70 promoter luciferase reporter; scaled: vehicle 0, proteasome-inhibitor control 100%. hit rate 0.04% among 200,000. activation, % at 10 µM;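 active = activation above the mean across all tested compounds plus 3 SD, cutoff set per campaign, cut at about 5.5% in these data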;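 also: 100% = MG132 at 30 µM as the positive control and 0% = DMSO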
TLR4 MyD88 comp – inhibitors of TLR4-MyD88 association in cells, primary screen, cell-based, HeLa CL3-4, BLA complementation, FRET ratio | Toll-like receptor 4 (Homo sapiens) + Myeloid differentiation primary response protein … | AID 861, 2007 | hit rate 0.18% among 200,000 | inhibition, % at 8.4 µM | HeLa CL3-4 TLR4/MyD88 BLA complementation; in the data active = inhibition above about 25%;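 also: 0% = vehicle and 100% = reference inhibitor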
Hsp70 act dose – Hsp70 transcriptional activators, dose response, cell-based, HeLa, Hsp70 promoter luciferase, luminescence, triplicate. shares compounds with Hsp70 act. HeLa hsp70.1pr-luc reporter. calls only at 99 µM. hit rate 10% among 70. AID 1252, 2008;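 active = over 50% activation at some tested dose; inactive = under 50% activation at every tested dose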
NOD2-RIPK2 conf – NOD2-RIPK2 binding disruptors, retest, confirmation, fluorescence, CHO cells, BLA complementation, triplicate | hit rate 70% among 1,200 | CCF4 FRET | shares compounds with NOD2-RIPK2 inh | inhibition, % at 4.98 µM;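 active = mean inhibition across replicates above a set limit taken from the earlier primary screen, cut at about 21% in these data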;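 also: 0% = DMSO-only wells and the high end = clavulanate BLA-blocked wells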
NOD2 BLA counter – counter-screen for NOD2-RIPK2 interaction inhibitors: BLA reporter; shares compounds with NOD2-RIPK2 inh; CHO BLA reporter, CCF4 FRET ratio, counterscreen; hit rate 57% among 1,200; AID 624371; inhibition, % at 4.98 µM;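 active = mean inhibition above the low-control mean inhibition plus three low-control SD, cut at about 11% in these data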;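 also: 0% = DMSO only wells and 100% = clavulanate high control wells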
An asterisk follows results filed as active; i = inactive; nt = no result given; + = active, no number.

SMILES	MT stabilizer	TLR9-MyD88 block	NOD2-RIPK2 inh	b-catenin transl	Hsp70 act	TLR4 MyD88 comp	Hsp70 act dose	others
Cc1ccc(NC(=S)NC(NC(=O)c2ccccc2)C(Cl)(Cl)Cl)c(C)c1 (stereo unspecified)	6	-14	2	-2	7.0*	-4	i
CCCC(=O)N1CCN(c2ccc(NC(=O)c3ccc([N+](=O)[O-])o3)cc2)CC1	11	-3	7	2	15*	-3	i
O=C(NCC1COc2ccccc2O1)C1CCCN(S(=O)(=O)c2cnc[nH]2)C1 (stereo unspecified)	2	-3	-4	-1	5.8*	-11	i
CCN1C/C(=C/c2ccc(OC)c(O)c2)C(=O)/C(=C/c2ccc(OC)c(O)c2)C1	55	-6	6	47	644*	15	+
NC(=O)C(=O)N/N=C/c1c2ccccc2cc2ccccc12	nt	-3	-3	nt	nt	nt	nt
CS(=O)(=O)N1CCN(c2ccc(NC(=O)c3ccc([N+](=O)[O-])o3)cc2)CC1	4	-14	17	12	8.1*	8	i
CN(C)/C=C1/NC(=S)NC1=O	4	-18	-6	0	6.1*	5	i
COC(=O)C1=C(C)N(Cc2ccccc2)C(=NCCCCO)N[C@H]1CCc1ccccc1	nt	2	-7	nt	nt	nt	nt
O=C(Cn1nc(-c2ccccc2)c2ccccc2c1=O)Nc1ccc(O)cc1	nt	5	-2	1	nt	nt	nt
COc1ccc(-c2csc(C(NC(C)=O)c3cccc(F)c3)n2)cc1 (stereo unspecified)	nt	nt	-13	nt	nt	nt	nt
COC(=O)c1cc(Cl)c(NC(=O)C(C)C)cc1OC	2	-6	-3	0	0	-5	nt
COc1ccc(-c2nc3ccccc3n2Cc2ccccc2)cc1	1	-13	-5	nt	0	10	nt
Cc1c(O)ccc(C(=O)CN2CCN(Cc3ccc4c(c3)OCO4)CC2)c1O	2	-9	-3	1	79*	2	i
COc1ccc(NC(=O)/C(Cl)=C(/Cl)S(=O)Cc2ccccc2Cl)cn1 (stereo unspecified)	21	nt	nt	-4	37*	17	i
CN(C)c1ccc(/C=C/c2nc3ccccc3c(=O)[nH]2)cc1	nt	5	16	nt	nt	nt	nt
CCOC(=O)C1(C/C(C)=N/NC(N)=O)CC(C)OC1=O (stereo unspecified)	2	5	-6	-1	5.7*	-9	i
CCCC1NC(=O)c2cc3ccccc3cc2-n2c1nc1ccc(F)cc1c2=O (stereo unspecified)	nt	-4	-12	nt	nt	nt	nt
CCc1cc(=O)oc2cc3occ(C)c3cc12	3	5	-3	2	0	-4	nt
CC1C/C(=C/c2ccncc2)C(=O)/C(=C/c2ccncc2)C1 (stereo unspecified)	37*	-2	6	nt	178*	6	+
Cc1cc(C)c(NC(=S)NC(NC(=O)c2ccccc2)C(Cl)(Cl)Cl)c(C)c1 (stereo unspecified)	4	-7	-10	-1	0	-8	nt
Cc1ccc(-c2nc(NC(=O)c3nn(C)cc3[N+](=O)[O-])sc2C)cc1C	49	-9	1	32	14*	14	i
O=C(Oc1ccc(F)cc1C(=O)/C=C/c1cccs1)c1cccc([N+](=O)[O-])c1	16	10	17	0	12*	11	i
CCOC(=O)C(C)Oc1ccc(NC(=O)C(Cl)Cl)cc1 (stereo unspecified)	nt	-9	-1	0	nt	nt	nt
Cc1ccccc1-c1noc(CNC(=O)c2ccco2)n1	nt	-6	-7	nt	nt	nt	nt
CC(=O)Nc1sc2c(c1-c1nc3ccccc3s1)CCN(C(C)C)C2	35	13	-7	27	7.5*	-10	i
SMILES	MT stabilizer	TLR9-MyD88 block	NOD2-RIPK2 inh	b-catenin transl	Hsp70 act	TLR4 MyD88 comp	Hsp70 act dose	others
Cc1ccc(C(=O)NC(Cc2cccc(C(F)(F)F)c2)C(=O)O)cc1 (stereo unspecified)	nt	-8	-15	nt	nt	nt	nt
O=C(Nc1ccc(N2CCCC2)c(Cl)c1)c1ccc([N+](=O)[O-])o1	4	-11	-3	1	20*	18	i
CC1(Cc2ccccc2F)C(=O)Nc2c(Cl)ccc(Cl)c21 (stereo unspecified)	nt	nt	-7	nt	nt	nt	nt
CCOC(=O)c1sc2nc(C)nc(Nc3ccccc3)c2c1C	2	-4	-4	0	5.7*	3	i
Cc1cc(C(=O)Cn2ncc(Cl)c(Cl)c2=O)c(C)n1CC(F)(F)F	3	16	12	-4	16*	9	i
CC[n+]1c(/C=C2\Sc3ccccc3N2C)ccc2cccc(C)c21	67	-4	16	5	8.9*	15	i
c1ccc2c(c1)CCCC2C1=NCCN1 (stereo unspecified)	3	-7	-8	nt	0	0	nt
Cc1noc(C)c1C(=O)N1CCCC(C)(C(=O)NS(=O)(=O)C2CC2)C1 (stereo unspecified)	nt	nt	-10	nt	nt	nt	nt
CN(CC(=O)Nc1ccc(F)cc1)C(=O)CN1C(=O)NC(CCc2ccccc2)C1=O (stereo unspecified)	nt	-10	-5	nt	nt	nt	nt
O=C1C=CC(O)(c2cc(=O)c3c(O)cc(O)cc3o2)C=C1	59	-2	30*	29	25*	-13	+	NOD2-RIPK2 conf=21;NOD2 BLA counter=18*
COc1cc(C(=O)N2CC(=O)Nc3ccccc32)cc(OC)c1OC	nt	-2	-3	nt	nt	nt	nt
Cc1cccc(-c2noc(CCCC(=O)N3CCOCC3)n2)c1	2	-5	1	-2	15*	8	i
CCOC(=O)C1=C(C)NC(=S)NC1c1ccc(OCC(=O)N2CCCCC2)cc1 (stereo unspecified)	nt	-1	-3	nt	nt	nt	nt
CCN(CC)S(=O)(=O)c1cc(NC(=O)CCNC(=O)c2ccco2)ccc1C	nt	-4	-10	nt	nt	nt	nt
O=C(NCC(=O)N1CCN(c2ccccc2F)CC1)c1ccc(Br)o1	nt	-17	-9	nt	nt	nt	nt
